For assay [1], the system named is Hippocampal neuron. The assay can be described thus: Neuroprotective activity against Abeta-induced neuronal apoptosis in mouse hippocampal neurons assessed as reduction in DNA fragmentation at 30 uM pre-incubated for 4 hrs before Abeta challenge for 72 hrs by immunofluorescence microscopy. Type of assay: functional, tissue-based. Conditions: Hippocampus. The gist of the method:
(§1)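 Primary mouse hippocampal neurons were exposed to Aβ (20 μM, 72 h) alone or with compound. Double immunofluorescence microscopy was then run for DNA fragmentation (TUNEL, green) and total neuronal nuclei (NeuN, red), with merged images. DNase-treated cells served as positive control.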

For assay [2], the target named is 5-hydroxytryptamine receptor 2A (Homo sapiens) (UniProt P28223). As to the kind of experiment: Inhibition of radioligand binding to 5HT2A at 10 uM. Summed up:
(§2)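 Part of an in vitro radioligand binding panel. Each target was tested against a potent standard radioligand for that site. The read-out was percent inhibition of specific binding, reported as an average value.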

Assay [3] can be described thus: Inhibition of radioligand binding to Sigma receptor at 10 uM.
Assay [4] addresses T1, 5-hydroxytryptamine receptor 1A (Homo sapiens) (UniProt P08908).
T1 sequence (whole entry): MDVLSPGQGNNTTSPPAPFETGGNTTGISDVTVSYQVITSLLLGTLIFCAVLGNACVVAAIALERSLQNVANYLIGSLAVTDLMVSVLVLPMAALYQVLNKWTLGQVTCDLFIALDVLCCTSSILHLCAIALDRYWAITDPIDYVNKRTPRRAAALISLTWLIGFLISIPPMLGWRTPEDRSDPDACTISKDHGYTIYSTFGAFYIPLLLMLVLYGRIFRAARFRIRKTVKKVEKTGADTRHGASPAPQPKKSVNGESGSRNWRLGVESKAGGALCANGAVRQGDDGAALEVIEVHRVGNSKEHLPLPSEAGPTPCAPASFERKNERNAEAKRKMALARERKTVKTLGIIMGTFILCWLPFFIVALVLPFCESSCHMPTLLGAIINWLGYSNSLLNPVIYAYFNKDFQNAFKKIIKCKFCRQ
The assay can be described thus: Inhibition of radioligand binding to 5HT1A at 10 uM. Summed up:
as §2

For assay [5], the target named is Mu-type opioid receptor (Homo sapiens) (UniProt P35372). As to the kind of experiment: Inhibition of radioligand binding to MOP receptor at 10 uM. Summed up:
as §2

In assay [6] the target is Delta-type opioid receptor (Homo sapiens) (UniProt P41143). The assay can be described thus: Inhibition of radioligand binding to DOP receptor at 10 uM. Summed up: as §2
A short description of assay [7]: Inhibition of radioligand binding to N-methyl D-aspartate receptor phencyclidine binding site at 10 uM. The gist of the method: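 Radioligand binding panel. Values are average percentages of inhibition of specific binding, measured against potent standard ligands for each target.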
The subject of assay [8] is Hippocampal neuron. As to the kind of experiment: Neuroprotective activity against Abeta-induced neuronal apoptosis in mouse hippocampal neurons assessed as reduction in total neuronal nuclei level at 30 uM pre-incubated for 4 hrs before Abeta challenge for 72 hrs by immunofluorescence microscopy. Type of assay: functional, tissue-based. Conditions: Hippocampus. The gist of the method:
as §1

The target in assay [9] is Acetylcholinesterase (Homo sapiens) (UniProt P22303). As to the kind of experiment: Inhibition of AChE at 10 uM. The gist of the method: as §2
Assay [10] deals with T2, Nischarin (Homo sapiens, UniProt Q9Y2I1). As to the kind of experiment: Inhibition of radioligand binding to imidazole receptor 1 at 10 uM.
Assay [11] has as its target T3, Muscarinic acetylcholine receptor M4 (Homo sapiens) (UniProt P08173).
T3 sequence (whole entry): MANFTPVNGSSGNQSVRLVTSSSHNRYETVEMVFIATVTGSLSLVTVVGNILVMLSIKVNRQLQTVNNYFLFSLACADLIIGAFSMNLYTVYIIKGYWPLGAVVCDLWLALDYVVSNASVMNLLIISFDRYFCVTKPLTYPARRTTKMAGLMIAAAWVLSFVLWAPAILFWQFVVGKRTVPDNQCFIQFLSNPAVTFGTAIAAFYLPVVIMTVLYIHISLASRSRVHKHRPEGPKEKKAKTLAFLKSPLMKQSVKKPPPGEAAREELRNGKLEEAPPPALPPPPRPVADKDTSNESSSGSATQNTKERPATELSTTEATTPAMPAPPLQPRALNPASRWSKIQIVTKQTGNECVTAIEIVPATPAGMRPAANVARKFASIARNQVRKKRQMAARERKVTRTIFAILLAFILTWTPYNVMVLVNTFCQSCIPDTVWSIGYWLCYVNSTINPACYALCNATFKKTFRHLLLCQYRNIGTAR
As to the kind of experiment: Inhibition of radioligand binding to muscarinic M4 receptor at 10 uM. The gist of the method:
as §2

Assay [12] can be described thus: Inhibition of radioligand binding to alpha2 adrenergic receptor at 10 uM. Summed up:
as §2

Assay [13] concerns the target D(2) dopamine receptor (Homo sapiens) (UniProt P14416). As to the kind of experiment: Inhibition of radioligand binding to D2L receptor at 10 uM. Summed up: as §2
Assay [14] has as its target T2, Nischarin. As to the kind of experiment: Inhibition of radioligand binding to imidazole receptor 1.

Calls of active or inactive are those of the source. No cut-off for these calls is given here.

T2 sequence (Q9Y2I1 whole entry): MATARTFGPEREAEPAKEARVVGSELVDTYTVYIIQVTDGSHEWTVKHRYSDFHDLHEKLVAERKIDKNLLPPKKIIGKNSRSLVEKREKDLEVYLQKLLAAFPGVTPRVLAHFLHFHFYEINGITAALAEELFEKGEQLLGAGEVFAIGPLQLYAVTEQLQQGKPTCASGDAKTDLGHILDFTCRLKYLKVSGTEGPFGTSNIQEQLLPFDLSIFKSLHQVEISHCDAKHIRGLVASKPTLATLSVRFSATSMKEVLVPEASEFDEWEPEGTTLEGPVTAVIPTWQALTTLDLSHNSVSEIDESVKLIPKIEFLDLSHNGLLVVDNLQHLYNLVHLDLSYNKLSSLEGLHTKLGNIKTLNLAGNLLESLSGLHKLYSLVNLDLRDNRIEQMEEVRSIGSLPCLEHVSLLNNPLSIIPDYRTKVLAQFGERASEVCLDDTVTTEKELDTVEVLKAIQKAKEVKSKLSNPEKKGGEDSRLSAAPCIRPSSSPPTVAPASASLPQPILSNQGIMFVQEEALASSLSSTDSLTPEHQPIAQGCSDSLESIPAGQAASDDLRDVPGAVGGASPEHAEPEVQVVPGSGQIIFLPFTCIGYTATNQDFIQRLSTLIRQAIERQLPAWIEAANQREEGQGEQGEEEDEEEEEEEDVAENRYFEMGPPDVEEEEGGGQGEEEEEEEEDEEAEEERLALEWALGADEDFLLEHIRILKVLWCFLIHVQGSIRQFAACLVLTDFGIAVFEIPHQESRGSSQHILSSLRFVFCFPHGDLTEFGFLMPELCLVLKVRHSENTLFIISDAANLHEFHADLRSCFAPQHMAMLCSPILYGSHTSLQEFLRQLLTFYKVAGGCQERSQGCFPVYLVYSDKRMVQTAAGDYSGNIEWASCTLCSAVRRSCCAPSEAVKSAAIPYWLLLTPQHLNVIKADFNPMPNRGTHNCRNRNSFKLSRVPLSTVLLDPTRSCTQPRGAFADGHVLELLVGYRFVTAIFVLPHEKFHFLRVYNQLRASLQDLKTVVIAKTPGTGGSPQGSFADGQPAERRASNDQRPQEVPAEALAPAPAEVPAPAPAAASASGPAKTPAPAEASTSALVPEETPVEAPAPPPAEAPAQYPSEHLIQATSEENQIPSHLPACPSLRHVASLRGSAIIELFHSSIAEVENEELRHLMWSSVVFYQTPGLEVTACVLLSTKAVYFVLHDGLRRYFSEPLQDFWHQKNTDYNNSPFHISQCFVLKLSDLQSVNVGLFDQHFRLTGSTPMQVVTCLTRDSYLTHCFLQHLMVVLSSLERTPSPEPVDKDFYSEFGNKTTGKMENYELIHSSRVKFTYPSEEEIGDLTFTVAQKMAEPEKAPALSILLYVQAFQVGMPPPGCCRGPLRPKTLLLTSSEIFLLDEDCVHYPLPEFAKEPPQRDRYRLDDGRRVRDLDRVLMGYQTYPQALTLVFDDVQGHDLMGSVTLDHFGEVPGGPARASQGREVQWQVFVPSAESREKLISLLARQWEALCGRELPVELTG
Sequence of Mu-type opioid receptor (Homo sapiens) (P35372 whole entry): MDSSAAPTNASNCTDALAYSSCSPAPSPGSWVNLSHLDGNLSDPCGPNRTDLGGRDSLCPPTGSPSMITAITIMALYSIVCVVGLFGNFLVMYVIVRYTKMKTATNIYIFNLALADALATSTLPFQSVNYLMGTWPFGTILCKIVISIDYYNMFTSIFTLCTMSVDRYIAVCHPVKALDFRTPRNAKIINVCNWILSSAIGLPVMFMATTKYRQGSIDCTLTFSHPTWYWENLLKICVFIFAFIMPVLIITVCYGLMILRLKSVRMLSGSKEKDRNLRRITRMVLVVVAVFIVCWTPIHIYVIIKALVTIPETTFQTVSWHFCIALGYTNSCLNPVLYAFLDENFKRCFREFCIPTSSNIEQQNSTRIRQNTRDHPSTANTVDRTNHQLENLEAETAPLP
Sequence of Acetylcholinesterase (Homo sapiens) (P22303 whole entry): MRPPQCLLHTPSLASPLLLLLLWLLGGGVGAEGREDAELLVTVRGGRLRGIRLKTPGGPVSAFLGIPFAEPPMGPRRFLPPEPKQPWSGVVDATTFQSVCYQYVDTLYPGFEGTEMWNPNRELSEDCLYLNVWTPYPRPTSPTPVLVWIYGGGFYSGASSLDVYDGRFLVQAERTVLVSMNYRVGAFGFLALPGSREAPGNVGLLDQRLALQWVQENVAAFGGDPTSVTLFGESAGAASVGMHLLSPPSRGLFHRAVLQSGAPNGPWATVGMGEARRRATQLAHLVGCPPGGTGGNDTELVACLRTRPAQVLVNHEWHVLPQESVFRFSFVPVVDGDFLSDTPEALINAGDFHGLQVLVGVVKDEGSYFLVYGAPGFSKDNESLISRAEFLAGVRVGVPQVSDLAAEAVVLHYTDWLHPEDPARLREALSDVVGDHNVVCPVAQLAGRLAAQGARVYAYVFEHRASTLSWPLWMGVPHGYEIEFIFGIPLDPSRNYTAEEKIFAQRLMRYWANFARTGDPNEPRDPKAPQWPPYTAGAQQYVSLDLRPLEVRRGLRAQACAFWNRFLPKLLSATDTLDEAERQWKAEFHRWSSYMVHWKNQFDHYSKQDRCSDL
Sequence of Delta-type opioid receptor (Homo sapiens) (P41143 whole entry): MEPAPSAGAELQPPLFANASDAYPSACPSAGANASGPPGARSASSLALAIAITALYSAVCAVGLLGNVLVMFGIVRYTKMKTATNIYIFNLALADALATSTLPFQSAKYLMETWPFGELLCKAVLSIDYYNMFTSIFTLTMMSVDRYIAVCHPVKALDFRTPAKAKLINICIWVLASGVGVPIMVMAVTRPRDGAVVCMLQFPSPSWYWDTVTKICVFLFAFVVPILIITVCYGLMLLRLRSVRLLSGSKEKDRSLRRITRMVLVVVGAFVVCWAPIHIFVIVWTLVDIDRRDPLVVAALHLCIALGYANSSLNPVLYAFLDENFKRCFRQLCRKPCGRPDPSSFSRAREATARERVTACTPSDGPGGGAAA
Sequence of 5-hydroxytryptamine receptor 2A (Homo sapiens) (P28223 whole entry): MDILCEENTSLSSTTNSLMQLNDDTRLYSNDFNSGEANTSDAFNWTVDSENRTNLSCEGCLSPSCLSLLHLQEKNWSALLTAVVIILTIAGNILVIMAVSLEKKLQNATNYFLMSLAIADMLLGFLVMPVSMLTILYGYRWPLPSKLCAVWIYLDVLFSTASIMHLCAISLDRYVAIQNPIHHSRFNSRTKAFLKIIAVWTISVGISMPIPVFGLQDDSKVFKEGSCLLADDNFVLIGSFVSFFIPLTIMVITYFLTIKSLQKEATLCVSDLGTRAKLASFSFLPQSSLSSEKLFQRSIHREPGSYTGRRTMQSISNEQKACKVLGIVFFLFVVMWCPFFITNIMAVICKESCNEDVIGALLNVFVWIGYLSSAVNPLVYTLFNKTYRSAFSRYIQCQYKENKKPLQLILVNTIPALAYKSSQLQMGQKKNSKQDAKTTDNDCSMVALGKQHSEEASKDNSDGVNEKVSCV
Sequence of D(2) dopamine receptor (Homo sapiens) (P14416 whole entry): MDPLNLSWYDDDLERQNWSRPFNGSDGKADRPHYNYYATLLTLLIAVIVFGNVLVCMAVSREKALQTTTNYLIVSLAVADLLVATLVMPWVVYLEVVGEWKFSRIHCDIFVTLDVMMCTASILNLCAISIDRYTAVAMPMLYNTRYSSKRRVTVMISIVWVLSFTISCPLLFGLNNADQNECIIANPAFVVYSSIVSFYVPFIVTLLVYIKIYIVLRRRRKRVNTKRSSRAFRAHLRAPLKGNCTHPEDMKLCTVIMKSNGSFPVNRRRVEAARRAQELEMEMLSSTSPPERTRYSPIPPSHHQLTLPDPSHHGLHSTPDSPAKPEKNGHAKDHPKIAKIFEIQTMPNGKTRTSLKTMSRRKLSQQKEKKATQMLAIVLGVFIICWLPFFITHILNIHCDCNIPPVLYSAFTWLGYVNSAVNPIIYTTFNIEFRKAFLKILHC

For `CN1CCNC(c2ccccc2)C1` (stereo not given), the result in [1] and in assay [8] was Active. In addition, the inhibition in assay [2], in assay [3], in assay [4], in [5], in assay [6] and in assay [9] was < 20% throughout. Further, the inhibition (in general, the percentage by which the read-out fell short of the control) in assay [10] is 36%; in [11] it was < 20%; in assay [12], < 20%; in [13], < 20%. Moreover, the inhibition result in [7] was “inactive”.

With `NCC12CCC3CC(CC3C1)C2` (stereo not given), the result in assay [1] and in [8] was Active. Moreover, the inhibition was < 20% in assay [2]; 39% in assay [3]; < 20% in assay [4]; < 20% in [5]; < 20% in assay [6]; < 20% in [9]. Moreover, the inhibition in [10], in assay [11], in assay [12] and in [13] was < 20% in each case. Moreover, the inhibition result in assay [7] is “inactive”.

On to `CN(C)C(CN)c1ccccc1Cl` (stereo not given), for which the outcome in [1] and in assay [8] was Active. In addition, the inhibition in assay [2], in [3], in assay [4], in assay [5], in assay [6] and in [9] was < 20% throughout. The inhibition in assay [10], in [11], in assay [12] and in [13] was < 20% throughout. For the same molecule, the inhibition entry in assay [7] was “inactive”. In assay [14], affinity was put at a Ki of 5.2 µM.

(Values after ChEMBL document CHEMBL2176910, “Identification of small molecule inhibitors of amyloid β-induced neuronal apoptosis acting through the imidazoline I(2) receptor” (J Med Chem, 2012).)
